# Data from ChEMBL document CHEMBL2086235, “A novel thiazolidine compound induces caspase-9 dependent apoptosis in cancer cells” (Bioorg Med Chem, 2012).
# Activity calls are given as the source filed them. No cut-off for these calls is given here.
# Assays:
# Format in all cases: functional, cell-based
# [1] = system: Huh-7; assay: Growth inhibition of human HuH7 cells incubated for 48 hrs by Giemsa staining
# Summary of the method: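 Cells grown overnight, compound added from DMSO solution, then incubated 48 h more. Attached cells stained with Giemsa and photographed; qualitative read-out.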
# [2] = system: Huh-7; assay: Induction of cell death in human HuH7 cells at 2.5 to 40 uM incubated for 72 hrs by SRB assay
# Summary of the method: (§1)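 Cells seeded and grown 24 h at 37 °C, then treated 72 h in triplicate. Fixed with cold 10% TCA 1 h at 4 °C, stained with 0.4% SRB in 1% acetic acid 10 min, washed in 1% acetic acid. Dye solubilized in 10 mM Tris base; absorbance read at 515 nm. Normalized to DMSO control and Tz; three independent experiments.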
# [3] = system: MCF7; assay: Induction of cell death in human MCF7 cells at 2.5 to 40 uM incubated for 72 hrs by SRB assay; summary of the method: as §1
# [4] = system: HCT-116; assay: Induction of cell death in human HCT116 cells at 2.5 to 40 uM incubated for 72 hrs by SRB assay; summary of the method: as §1
# [5] = Cytotoxicity against human FOCUS cells incubated for 72 hrs by SRB assay
# Summary of the method: (§2)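 Cells grown in DMEM with 10% FCS, 2 mM L-glutamine, NEAA and antibiotics at 37 °C, 5% CO2, then seeded at 1000–5000 cells/well and grown 24 h. Compounds were added from DMSO for 72 h, following NCI guidelines. Cells were fixed in cold 10% TCA for 1 h at 4 °C and stained with 0.4% SRB in 1% acetic acid for 10 min. Bound dye was dissolved in 10 mM Tris and absorbance read at 515 nm.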
# [6] = system: MCF7; assay: Cytotoxicity against human MCF7 cells incubated for 72 hrs by SRB assay; conditions: MCF7, 72 h; summary of the method: as §2
# [7] = system: CAMA-1; assay: Cytotoxicity against human CAMA1 cells incubated for 72 hrs by SRB assay; conditions: CAMA-1, 72 h; summary of the method: as §2
# [8] = system: BT-20; assay: Cytotoxicity against human BT20 cells incubated for 72 hrs by SRB assay; conditions: BT-20, 72 h; summary of the method: as §2
# [9] = system: Huh-7; assay: Cytotoxicity against human HuH7 cells incubated for 72 hrs by SRB assay; conditions: Huh-7, 72 h; summary of the method: as §2
# [10] = system: T47D; assay: Cytotoxicity against human T47D cells incubated for 72 hrs by SRB assay; summary of the method: as §2
# [11] = system: MFE-296; assay: Cytotoxicity against human MFE296 cells incubated for 72 hrs by SRB assay; conditions: MFE-296, 72 h; summary of the method: as §2
# [12] = system: HepG2; assay: Cytotoxicity against human HepG2 cells incubated for 72 hrs by SRB assay; conditions: HepG2, 72 h; summary of the method: as §2
# [13] = system: HCT-116; assay: Cytotoxicity against human HCT116 cells incubated for 72 hrs by SRB assay; conditions: HCT-116, 72 h; summary of the method: as §2
# [14] = Cytotoxicity against human MV cells incubated for 72 hrs by SRB assay; summary of the method: as §2
compound,measurement,setting,value
CCOC(=O)[C@@H]1CSC(c2ccccc2)N1C(=O)c1cn(CCCCCCO)nn1 (stereo not given in full),growth inhibition (GI),[1],inactive
Cc1cn(CC(=O)N2C(c3ccccc3)SC[C@H]2C(=O)NCc2ccccc2)c(=O)[nH]c1=O (stereo not given in full),growth inhibition (GI),[1],inactive
CCOC(=O)[C@@H]1CSC(c2ccccc2)N1C(=O)c1cn(CC(O)CO)nn1 (stereo not given in full),growth inhibition (GI),[1],inactive
CCOC(=O)[C@@H]1CSC(c2ccccc2)N1C(=O)c1cn(CCc2ccsc2)nn1 (stereo not given in full),Activity,[2],inactive
same,Activity,[3],inactive
same,growth inhibition (GI),[1],inactive
same,Activity,[4],inactive
CCOC(=O)[C@@H]1CSC(c2ccccc2)N1C(=O)c1cn(CC2OCOC2(C)C)nn1 (stereo not given in full),growth inhibition (GI),[1],inactive
Cc1cn(CC(=O)N2C(c3ccccc3)SC[C@H]2C(=O)NC(C)C)c(=O)[nH]c1=O (stereo not given in full),growth inhibition (GI),[1],inactive
CCCCCCC(=O)N(CC(=O)OC)C[C@@H]1CSC(c2ccccc2)N1C(=O)c1ccccc1 (stereo not given in full),growth inhibition (GI),[1],inactive
CC[C@@]1(O)C(=O)OCc2c1cc1n(c2=O)Cc2cc3ccccc3nc2-1 [CAMPTOTHECIN],IC50,[5],< 1000 nM
same,IC50,[6],< 1000 nM
same,IC50,[7],70 nM
same,IC50,[8],70 nM
same,IC50,[9],150 nM
same,IC50,[10],< 1000 nM
same,IC50,[11],< 1000 nM
same,IC50,[12],10 nM
same,IC50,[13],< 1000 nM
same,IC50,[14],< 1000 nM
CCOC(=O)[C@@H]1CSC(c2ccccc2)N1C(=O)c1cn(CC(=O)OCc2ccccc2)nn1 (stereo not given in full),growth inhibition (GI),[1],inactive
COC(=O)CN(C[C@@H]1CSC(c2ccccc2)N1C(=O)c1ccccc1)C(=O)c1c(F)c(F)c(F)c(F)c1F (stereo not given in full),growth inhibition (GI),[1],inactive
CCOC(=O)[C@@H]1CSC(c2ccccc2)N1C(=O)c1cn(CCc2ccc(F)cc2)nn1 (stereo not given in full),growth inhibition (GI),[1],inactive
CCCCCCC(=O)N(CCc1ccsc1)C[C@@H]1CSC(c2ccccc2)N1C(=O)c1ccccc1 (stereo not given in full),growth inhibition (GI),[1],inactive
CCOC(=O)[C@@H]1CSC(c2ccccc2)N1C(=O)c1cn(CCCNC(=O)C(F)(F)F)nn1 (stereo not given in full),growth inhibition (GI),[1],inactive
CCCCCCCCCCC(=O)N(CCc1ccsc1)C[C@@H]1CSC(c2ccccc2)N1C(=O)c1ccccc1 (stereo not given in full),growth inhibition (GI),[1],inactive
O=c1[nH]cc(F)c(=O)[nH]1 [FLUOROURACIL],IC50,[5],7690 nM
same,IC50,[7],1280 nM
same,IC50,[8],47300 nM
same,IC50,[10],8910 nM
same,IC50,[11],30700 nM
same,IC50,[12],5700 nM
same,IC50,[13],18700 nM
same,IC50,[14],9970 nM
CC(C)(C)C(=O)N(CC(=O)O)C[C@@H]1CSC(c2ccccc2)N1C(=O)c1ccccc1 (stereo not given in full),growth inhibition (GI),[1],inactive
